From ChEMBL document CHEMBL1154186, “Synthesis, kinase inhibitory potencies, and in vitro antiproliferative evaluation of new Pim kinase inhibitors” (J Med Chem, 2009)

Columns and labels:
[1] = molecular target: T1, 3-phosphoinositide-dependent protein kinase 1 (Homo sapiens) (UniProt O15530); assay: Inhibition of PDK1 assessed as residual enzyme activity at 10 uM relative to untreated control
T1 sequence (whole entry): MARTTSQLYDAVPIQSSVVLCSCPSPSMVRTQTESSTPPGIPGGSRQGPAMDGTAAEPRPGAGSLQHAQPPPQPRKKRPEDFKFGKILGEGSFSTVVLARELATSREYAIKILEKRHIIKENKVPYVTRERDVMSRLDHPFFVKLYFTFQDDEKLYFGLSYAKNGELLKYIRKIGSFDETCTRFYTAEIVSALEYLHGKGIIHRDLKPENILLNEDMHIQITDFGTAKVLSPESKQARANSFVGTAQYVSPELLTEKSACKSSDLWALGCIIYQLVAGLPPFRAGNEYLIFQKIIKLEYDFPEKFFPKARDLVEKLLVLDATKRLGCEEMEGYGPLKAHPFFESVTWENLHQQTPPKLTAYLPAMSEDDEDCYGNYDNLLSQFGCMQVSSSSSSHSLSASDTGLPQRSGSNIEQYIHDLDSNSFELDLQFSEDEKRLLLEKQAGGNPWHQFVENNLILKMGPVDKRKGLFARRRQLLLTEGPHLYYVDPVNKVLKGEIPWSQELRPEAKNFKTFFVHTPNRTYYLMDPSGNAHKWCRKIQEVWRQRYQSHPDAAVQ
Procedure, shortened: (§1)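 Kinases of human origin, except CK1δ, which is rat. Run in 50 mM Tris/HCl pH 7.5, 0.1 mM EGTA, 0.1% 2-mercaptoethanol and 10 mM Mg acetate, with [γ-33P]ATP at 20 µM, 30 min at 21 °C. Acid-stopped and captured on P81 filters. Compound tested at 10 µM; residual % of uninhibited control, duplicate determinations.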

[2] = system: MKK1 (Oryctolagus cuniculus); assay: Inhibition of MKK1 assessed as residual enzyme activity at 10 uM relative to untreated control
[3] = molecular target: Serine/threonine-protein kinase Chk2 (Homo sapiens) (UniProt O96017); assay: Inhibition of CHK2 assessed as residual enzyme activity at 10 uM relative to untreated control; procedure, shortened: as §1
DU-145 = assay: Antiproliferative activity against human DU145 cells after 48 hrs by resazurin dye reduction assay; type: functional, cell-based; conditions: DU-145, 48 h
Procedure, shortened: (§2)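 Cells (human fibroblast primary culture, or PC3, DU145 or PA1 cancer lines) were kept as monolayers in Glutamax MEM with Earle's salts, 10% FCS, pyruvate, nonessential amino acids and gentamicin, at 37 °C in 5% CO2. 5×10^3 cells/well adhered for 16 h, then had 48 h continuous drug exposure (20 mM DMSO stock). Resazurin 25 µg/mL for 1 h; fluorescence ex 530/em 590 nm. IC50 from blank-corrected concentration–survival curves versus control wells.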

PC-3 = assay: Antiproliferative activity against human PC3 cells after 48 hrs by resazurin dye reduction assay; type: functional, cell-based; conditions: PC-3, 48 h; procedure, shortened: as §2
[4] = Antiproliferative activity against human fibroblasts after 48 hrs by resazurin dye reduction assay; type: cell-based; conditions: Fibroblast; procedure, shortened: as §2
PA-1 = assay: Antiproliferative activity against human PA1 cells after 48 hrs by resazurin dye reduction assay; type: functional, cell-based; conditions: PA-1, 48 h; procedure, shortened: as §2

Sequence of Serine/threonine-protein kinase Chk2 (Homo sapiens) (O96017 whole entry): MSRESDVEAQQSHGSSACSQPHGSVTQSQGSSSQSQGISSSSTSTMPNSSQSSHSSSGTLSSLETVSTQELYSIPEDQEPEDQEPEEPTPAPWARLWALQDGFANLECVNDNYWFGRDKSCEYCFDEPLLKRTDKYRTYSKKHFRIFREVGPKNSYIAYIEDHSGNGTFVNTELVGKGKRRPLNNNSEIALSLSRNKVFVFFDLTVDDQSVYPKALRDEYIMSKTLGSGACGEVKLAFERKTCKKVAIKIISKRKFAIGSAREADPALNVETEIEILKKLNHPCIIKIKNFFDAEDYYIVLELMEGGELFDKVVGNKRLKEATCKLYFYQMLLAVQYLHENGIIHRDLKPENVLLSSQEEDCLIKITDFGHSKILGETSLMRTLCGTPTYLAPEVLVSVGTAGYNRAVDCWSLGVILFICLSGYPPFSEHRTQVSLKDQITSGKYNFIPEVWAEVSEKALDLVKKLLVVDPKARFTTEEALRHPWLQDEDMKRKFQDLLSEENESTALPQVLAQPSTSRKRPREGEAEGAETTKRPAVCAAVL

Activity [1] | Activity [2] | Activity [3] | IC50 (DU-145) | IC50 (PC-3) | Structure (SMILES) | IC50 [4] | IC50 (PA-1)
86% | 87% | 58% | – | – | c1ccc2c(c1)[nH]c1c2ccc2cc[nH]c21 | – | –
82% | 75% | 73% | – | – | c1ccc2c(c1)[nH]c1c3cc[nH]c3ccc21 | – | –
85% | 104% | 89% | – | – | O=Cc1c[nH]c2ccc3c4ccccc4[nH]c3c12 | – | –
– | – | – | 26 µM | 9.5 µM | O=Cc1c[nH]c2c1ccc1c3ccccc3[nH]c12 | 21 µM | 4.5 µM
